Laboratory results taken from ChEMBL document CHEMBL3407378, “Design, synthesis and biological evaluation of novel 7-alkylamino substituted benzo[a]phenazin derivatives as dual topoisomerase I/II inhibitors” (Eur J Med Chem, 2015).
The source made the active and inactive calls. The calls are words filed in the database; no cut-off is given here.

Legend:
[1] = target: DNA topoisomerase 2-alpha (Homo sapiens) (UniProt P11388); experiment: Inhibition of human Topo 2 ATPase domain expressed in yeast BCY123 strain at 25 uM after 1 hr by nonisotopic malachite green assay
Summary of the method: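 Human Topo II ATPase domain overexpressed in yeast BCY123 and purified. Assay buffer: 100 mM Tris-HCl pH 7.4, 20 mM KCl, 6 mM MgCl2. Reaction of 25 µL with compound, started with 1 mM ATP, 1 h at 37 °C. Phosphate detected with malachite green at OD620. No-enzyme background set as 100% inhibition and enzyme-only as 0%.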

[2] = system: HeLa; experiment: Cytotoxicity against human HeLa cells after 48 hrs by MTT assay; assay type: functional, cell-based
Summary of the method: (§1)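 Cells seeded 1 × 10^4 per well and incubated overnight, then given compound at 0–50 µM for 48 h. MTT added (20 µL of 5 mg/mL stock) for 4 h at 37 °C; formazan dissolved in DMSO, absorbance read at 570 nm. Triplicates; IC50 from mean OD versus concentration curves.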

[3] = system: K562; experiment: Cytotoxicity against human K562 cells after 48 hrs by MTT assay; assay type: functional, cell-based; conditions: K562, 48 h; summary of the method: as §1
[4] = Cytotoxicity against human HL60 cells after 48 hrs by MTT assay; assay type: functional, cell-based; conditions: HL-60, 48 h; summary of the method: as §1
[5] = target: DNA topoisomerase 2-alpha (Homo sapiens) (UniProt P11388); experiment: Inhibition of human Topo 2-mediated relaxation of supercoiled pBR322 plasmid at 25 to 50 uM after 30 mins by agarose gel electrophoresis
[6] = system: A549; experiment: Cytotoxicity against human A549 cells after 48 hrs by MTT assay; assay type: functional, cell-based; conditions: A549, 48 h; summary of the method: as §1
[7] = target: T1, DNA topoisomerase 1 (Homo sapiens) (UniProt P11387); experiment: Inhibition of Topo 1 (unknown origin)-mediated relaxation of supercoiled pBR322 plasmid at 25 uM after 30 mins by agarose gel electrophoresis
T1 sequence (whole entry): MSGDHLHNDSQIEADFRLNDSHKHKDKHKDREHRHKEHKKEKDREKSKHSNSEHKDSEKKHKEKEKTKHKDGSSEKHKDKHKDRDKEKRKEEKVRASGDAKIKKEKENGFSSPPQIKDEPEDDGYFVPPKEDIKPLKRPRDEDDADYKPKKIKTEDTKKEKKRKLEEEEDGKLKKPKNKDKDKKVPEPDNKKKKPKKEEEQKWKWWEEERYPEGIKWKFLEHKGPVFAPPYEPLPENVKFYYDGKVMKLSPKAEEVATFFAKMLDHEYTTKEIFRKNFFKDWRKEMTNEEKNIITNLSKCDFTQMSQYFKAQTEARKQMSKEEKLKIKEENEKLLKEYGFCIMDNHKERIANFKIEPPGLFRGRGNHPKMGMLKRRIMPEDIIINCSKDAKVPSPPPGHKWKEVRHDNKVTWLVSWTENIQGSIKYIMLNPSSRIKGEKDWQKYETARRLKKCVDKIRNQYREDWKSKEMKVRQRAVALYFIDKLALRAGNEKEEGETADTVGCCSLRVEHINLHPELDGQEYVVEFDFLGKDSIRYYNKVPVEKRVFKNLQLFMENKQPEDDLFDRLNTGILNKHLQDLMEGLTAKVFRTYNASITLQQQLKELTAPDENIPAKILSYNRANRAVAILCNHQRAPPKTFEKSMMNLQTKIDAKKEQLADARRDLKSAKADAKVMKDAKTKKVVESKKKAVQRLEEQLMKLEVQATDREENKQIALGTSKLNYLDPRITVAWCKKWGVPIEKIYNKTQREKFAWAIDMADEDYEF
Summary of the method: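 Topo I with supercoiled pBR322 and compound, 30 min at 37 °C. Stopped with SDS/bromophenol blue/glycerol dye; run on 1% agarose gel in TAE for 1 h and stained with Gel Red.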

Sequence of DNA topoisomerase 2-alpha (Homo sapiens) (P11388 whole entry, the tested form may be a part): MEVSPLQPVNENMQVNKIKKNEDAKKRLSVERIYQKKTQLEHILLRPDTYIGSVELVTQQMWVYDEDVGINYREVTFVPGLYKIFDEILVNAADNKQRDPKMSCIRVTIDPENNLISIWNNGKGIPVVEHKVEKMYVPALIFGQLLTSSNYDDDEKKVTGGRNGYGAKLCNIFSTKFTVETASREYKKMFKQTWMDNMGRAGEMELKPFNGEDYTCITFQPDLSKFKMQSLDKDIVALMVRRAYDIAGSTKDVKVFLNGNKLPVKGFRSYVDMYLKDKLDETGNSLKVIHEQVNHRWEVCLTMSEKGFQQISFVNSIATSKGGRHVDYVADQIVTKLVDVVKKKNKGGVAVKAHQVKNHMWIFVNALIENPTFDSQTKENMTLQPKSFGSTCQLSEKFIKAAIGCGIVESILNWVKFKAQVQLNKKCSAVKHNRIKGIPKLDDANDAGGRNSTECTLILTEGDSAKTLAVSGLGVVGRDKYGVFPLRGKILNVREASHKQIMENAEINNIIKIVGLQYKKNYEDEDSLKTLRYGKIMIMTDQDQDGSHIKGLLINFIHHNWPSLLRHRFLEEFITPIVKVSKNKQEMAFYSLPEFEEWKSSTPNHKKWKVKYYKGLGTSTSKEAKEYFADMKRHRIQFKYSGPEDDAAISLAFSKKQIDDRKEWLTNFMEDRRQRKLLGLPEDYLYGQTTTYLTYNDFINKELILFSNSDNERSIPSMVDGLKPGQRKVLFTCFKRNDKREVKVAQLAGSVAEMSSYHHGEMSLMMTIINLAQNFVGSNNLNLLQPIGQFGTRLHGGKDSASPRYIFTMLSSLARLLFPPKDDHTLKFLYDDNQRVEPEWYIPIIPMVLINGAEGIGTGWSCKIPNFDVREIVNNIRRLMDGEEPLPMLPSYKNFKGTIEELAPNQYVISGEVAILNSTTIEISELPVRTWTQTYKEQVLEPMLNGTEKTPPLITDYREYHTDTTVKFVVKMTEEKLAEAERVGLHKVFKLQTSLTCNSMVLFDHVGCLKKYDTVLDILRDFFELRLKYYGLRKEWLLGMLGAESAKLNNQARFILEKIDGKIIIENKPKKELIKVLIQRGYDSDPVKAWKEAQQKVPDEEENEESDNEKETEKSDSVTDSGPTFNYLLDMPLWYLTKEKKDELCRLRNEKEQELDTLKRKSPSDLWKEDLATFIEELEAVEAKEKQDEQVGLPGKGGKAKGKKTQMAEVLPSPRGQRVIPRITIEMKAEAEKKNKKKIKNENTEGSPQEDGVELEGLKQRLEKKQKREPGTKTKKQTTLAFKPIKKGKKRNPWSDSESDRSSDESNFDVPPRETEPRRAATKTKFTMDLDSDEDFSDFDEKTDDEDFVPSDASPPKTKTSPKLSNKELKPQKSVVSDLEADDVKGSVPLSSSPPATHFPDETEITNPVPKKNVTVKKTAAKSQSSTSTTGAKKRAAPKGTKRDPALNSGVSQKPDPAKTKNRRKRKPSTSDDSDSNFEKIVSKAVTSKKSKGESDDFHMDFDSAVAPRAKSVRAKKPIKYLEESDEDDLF

SMILES	inhibition [1] [%]	IC50 [2] [µM]	IC50 [3] [µM]	IC50 [4] [nM]	Topo 2 inhibition (active/not active) [5]	IC50 [6] [µM]	Topo I relaxation inhibition (active/not active) [7]
O=C1C=CC(=O)c2ccccc21	56						
CCCn1c2cc(=O)c3ccccc3c-2nc2ccccc21		> 50	> 40	32100	inactive	> 50	
CCN(CC)CCCCn1c2cc(=O)c3ccccc3c-2nc2ccccc21		29.4	26	220		18.9	
COc1cc([C@@H]2c3cc4c(cc3[C@@H](O[C@@H]3O[C@@H]5CO[C@@H](C)O[C@H]5[C@H](O)[C@H]3O)[C@H]3COC(=O)[C@H]23)OCO4)cc(OC)c1O [ETOPOSIDE]		0.54	1.64	60		8.91	
CN1CCN(CCn2c3cc(=O)c4ccccc4c-3nc3ccccc32)CC1		28.9	21.6	380		25.3	Active
O=c1cc2n(CCN3CCCCC3)c3ccccc3nc-2c2ccccc12		32	25.2	930	Active	37.3	inactive
COc1ccc2c3nc4ccccc4n(CCCN(C)C)c-3cc(=O)c2c1		28.4	6.12	150		24.6	inactive
CCN(CC)CCn1c2cc(=O)c3ccccc3c-2nc2ccccc21		25.4	25.6	310		29.2	
COc1ccc2c(c1)nc1c3ccccc3c(=O)cc-1n2CCCN(C)C		24.9	20.2	960		25.9	inactive
O=c1cc2n(CCN3CCOCC3)c3ccccc3nc-2c2ccccc12		> 50	> 40	6910		> 50	
O=c1cc2n(CCCN3CCCCC3)c3ccccc3nc-2c2ccccc12		27.4	10.3	520	Active	33	inactive
COc1ccc2c(c1)nc1c3ccc(OC)cc3c(=O)cc-1n2CCCN(C)C		6.52	22	650		34.5	inactive
CN(C)CCn1c2cc(=O)c3ccccc3c-2nc2ccccc21		9.91	24.6	310	Active	22.3	Active
